# ARFGAP1 inh – rat ARFGAP1 inhibition; Q62848; Arfgap1-stimulated ARF1 GTP hydrolysis, GDP FP detection; inhibition, % at 16.5 µM; hit rate 0.26% among 360,000; AID 651572;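 active = inhibition above a per-plate limit, mean inhibition of low control wells plus 3 SD, cut at about 25% in these data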;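 also: 0% = DMSO wells with enzyme and 100% = wells lacking Arfgap1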
#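 Material: truncated rat Arfgap1 GAP domain; Incubation: compound-enzyme preincubation 20 min, reaction 120 min, detection 60 min, 25 °C; Read-out: percent inhibition of Arfgap1-stimulated GTP hydrolysis; Technique: FP, GDP Alexa 633 tracer displaced from anti-GDP antibody, 620/688 nm; Controls: No-Arfgap1 wells (100%) versus DMSO full-reaction wells (0%); Replication: single well per compound.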
# PAFAH1B3 FP inh – blocks human PAF acetylhydrolase 1B catalytic subunit 3 | Q15102 | recombinant PAFAH1B3, FP-rhodamine probe, fluorescence polarization | inhibition, % at 3.39 µM | hit rate 0.28% among 340,000;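 active = inhibition above the screen-wide average of all tested compounds plus 3 SD, cut at about 25% in these data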;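 also: 0% = enzyme with DMSO only and 100% = wells lacking PAFAH1B3 protein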
# ASAP1 inh – inhibitors of human ASAP1 ArfGAP activity; ASAP1-stimulated ARF1 GTP hydrolysis, GDP FP detection; inhibition, % at 16.5 µM; hit rate 0.19% among 360,000; AID 624377; Q9ULH1; in the data active = inhibition above about 25%;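 also: 0% = vehicle with enzyme and substrate and 100% = no enzyme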
# Target sequence (Q9ULH1 325-724 limits assumed): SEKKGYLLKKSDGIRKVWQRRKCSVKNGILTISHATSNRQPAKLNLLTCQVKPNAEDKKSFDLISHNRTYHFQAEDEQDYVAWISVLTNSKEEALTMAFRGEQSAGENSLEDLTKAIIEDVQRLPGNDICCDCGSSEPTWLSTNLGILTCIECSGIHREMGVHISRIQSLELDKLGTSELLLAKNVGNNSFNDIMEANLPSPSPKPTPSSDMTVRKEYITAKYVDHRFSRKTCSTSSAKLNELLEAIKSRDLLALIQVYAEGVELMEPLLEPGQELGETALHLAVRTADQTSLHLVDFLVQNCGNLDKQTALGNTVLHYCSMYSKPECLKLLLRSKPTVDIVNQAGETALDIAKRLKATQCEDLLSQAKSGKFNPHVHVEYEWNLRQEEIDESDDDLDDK
# PAFAH1B2 inh – blocks human PAF acetylhydrolase 1b catalytic subunit 2. inhibition, % at 3.39 µM. recombinant PAFAH1B2, FP-rhodamine activity probe, fluorescence polarization. hit rate 1.2% among 340,000. P68402. AID 492953;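 active = inhibition above the mean of all tested compounds plus 3 SD, cut at about 24% in these data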;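 also: 0% = enzyme with DMSO and 100% = wells lacking PAFAH1B2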
# Target sequence (P68402 whole entry, looked up): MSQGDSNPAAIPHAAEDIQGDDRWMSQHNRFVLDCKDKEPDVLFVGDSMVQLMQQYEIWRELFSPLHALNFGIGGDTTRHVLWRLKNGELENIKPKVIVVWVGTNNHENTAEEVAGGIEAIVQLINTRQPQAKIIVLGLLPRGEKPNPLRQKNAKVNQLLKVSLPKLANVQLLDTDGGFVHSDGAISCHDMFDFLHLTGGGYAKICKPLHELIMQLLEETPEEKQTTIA
# pPAFAH FP inh – pPAFAH (human) enzyme inhibition | Q13093 | AID 463082 | recombinant pPAFAH, FP-rhodamine probe fluorescence polarization | inhibition, % at 3.39 µM | hit rate 1.5% among 330,000;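 active = inhibition above the mean inhibition across the screen plus 3 SD, cut at about 25% in these data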;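 also: inhibitors block binding of the rhodamine activity-based probe so polarization drops; 0% = enzyme with DMSO and 100% = wells lacking pPAFAH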
# PAFAH2 inh – inhibitors of human PAFAH2; hit rate 0.99% among 340,000; recombinant PAFAH2, FP-rhodamine activity probe, fluorescence polarization; Q99487; inhibition, % at 3.39 µM;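 active = inhibition above the mean over all tested compounds plus 3 SD, cut at about 30% in these data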;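 also: inhibitors block probe labeling of enzyme so polarization drops; 0% = enzyme with DMSO and 100% = wells lacking PAFAH2 protein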
# PAFAH2 confirm – PAFAH2 (human) inhibition, confirmed; shares compounds with PAFAH2 inh; recombinant PAFAH2, FP-rhodamine activity probe, fluorescence polarization; inhibition, % at 3.39 µM; hit rate 65% among 2,300; AID 493030;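 active = mean inhibition over three repeats above a set limit taken from the earlier primary screen, cut at about 30% in these data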;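 also: inhibitor blocks binding of rhodamine activity probe so polarization falls; 0% = enzyme with DMSO and 100% = wells lacking PAFAH2 protein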
# Active calls of the source: *; nt = no result given. Compounds with a hit are over-represented: about 2.7% of the library has one in this group of screens.
SMILES,ARFGAP1 inh,PAFAH1B3 FP inh,ASAP1 inh,PAFAH1B2 inh,pPAFAH FP inh,PAFAH2 inh,PAFAH2 confirm
COc1cccc(CNC(=O)[C@H]2CCCN2C(=O)[C@H]2CCCN2C(=O)c2cccc(OC)c2)c1,-3.2,nt,-9.0,nt,nt,nt,nt
O=C(O)c1ccc(CNC(=O)c2ccccc2NC(=O)c2ccc([N+](=O)[O-])cc2)cc1,4.0,3.8,4.3,3.7,2.2,37.8*,29.8*
C[C@@H]1CN(S(=O)(=O)C(C)(C)C)[C@H](CCO)/C1=C\CCO,5.9,nt,-0.3,nt,nt,nt,nt
COC(=O)[C@]12C[C@H](CC(=O)NCc3ccccc3)C(=O)N(Cc3ccccc3)C1=C[C@H](C1CCCC1)O[C@@H]2C,7.2,nt,-7.3,nt,nt,nt,nt
N#Cc1ccc(Cl)cc1NC(=O)COC(=O)c1ccc2c(c1)OCCO2,-0.8,1.1,9.3,-4.9,10.0,65.9*,68.4*
COc1ccccc1N=c1oc2cc(O)ccc2cc1C(N)=O,0.7,1.1,10.2,-1.8,22.0,15.1,nt
Cc1cc(C)c(NC(=O)COC(=O)C23CC4CC(CC(O)(C4)C2)C3)c(Cl)c1,-3.6,5.0,-8.3,6.0,18.1,47.4*,34.2*
CC(NC(=O)COC(=O)c1ccco1)c1ccccc1 (stereo not drawn),-5.4,-1.1,-4.6,3.3,4.2,31.8*,25.9
CC(C)(C)c1ccc(S(=O)(=O)N2CC(C(=O)O)Oc3ccc(Cl)cc32)cc1 (stereo not drawn),-17.2,-2.5,-7.9,21.4,6.5,34.1*,18.6
Cc1ccc(/C=C2\C(=N)N3N=C(CC(=O)N4CCOCC4)SC3=NC2=O)o1,-3.8,12.2,6.6,0.5,11.0,11.1,nt
Cc1cccc(NC(=O)CSc2nnc(-c3ccc(S(=O)(=O)N4CCCC4)cc3)o2)c1,nt,6.2,nt,3.2,-0.9,-1.4,nt
CC1(C(=O)NS(=O)(=O)c2ccc(C#N)cc2)CCN1C(=O)CC1CCCCC1 (stereo not drawn),6.3,nt,7.8,nt,nt,nt,nt
CC1=C(C#N)C(=O)NC(=O)/C1=C/c1ccc(-c2ccc(S(N)(=O)=O)cc2)o1,8.1,23.7,15.2,0.0,15.1,8.7,nt
CC1CCCC(NC(=O)COC(=O)c2ccc(Cl)nc2)C1C (stereo not drawn),-7.4,-6.6,10.2,0.2,1.0,33.3*,23.5
Cc1ccc(C(=O)OCC(=O)Nc2ncc(Cl)cc2Cl)cc1NC(=O)c1ccco1,23.4,8.7,-7.6,0.5,9.8,42.2*,41.3*
COCc1cc(N2CCN(C(=O)OC(C)(C)C)C[C@H]2C)ccc1N1CCN(Cc2ccccc2)[C@@H](C)C1,11.0,nt,-18.6,nt,nt,nt,nt
OC(c1ccc(F)c(F)c1)c1ncc(-c2cccc(F)c2)[nH]1 (stereo not drawn),7.0,nt,1.2,nt,nt,nt,nt
COc1ccc(C(=O)OCn2nnc3ccccc3c2=O)cc1,1.6,-4.0,0.0,7.8,-1.8,42.6*,36.9*
COc1ccc(CNC(=O)COC(=O)/C=C/c2cccc(Cl)c2)cc1,9.6,8.6,-16.8,5.4,5.1,4.7,nt
CCOc1ccc(NC(=O)CSc2nc3ccsc3c(=O)n2Cc2ccc(C(=O)O)cc2)cc1,-0.8,nt,-9.9,nt,nt,nt,nt
Cc1ccc(C)c(NC(=O)COC(=O)c2ccc3c(c2)OCO3)c1,-1.1,15.5,-5.9,2.4,4.8,20.0,nt
CC(C)OCCCNC(=O)c1ccc(CS(=O)(=O)Cc2ccccc2F)o1,-3.3,10.6,-6.0,0.4,3.6,-7.3,nt
C/C(=N/OC(=O)c1ccc(C)cc1)c1cccs1,1.8,-1.9,-5.7,-3.5,15.8,69.5*,51.5*
COc1ccc(C(=O)COC(=O)c2ccc(OC)c(OC)c2)cc1OC,-0.4,2.4,-1.1,-2.8,4.8,2.7,nt
CC1CCCCN1C(=O)/C(=C\c1ccccc1)c1ccccc1 (stereo not drawn),-24.4,4.7,1.8,7.8,-4.3,38.0*,9.4
SMILES,ARFGAP1 inh,PAFAH1B3 FP inh,ASAP1 inh,PAFAH1B2 inh,pPAFAH FP inh,PAFAH2 inh,PAFAH2 confirm
CC(C)(C)c1ccc(NC(=O)COC(=O)c2ccc(CN3CCCC3=O)cc2)cc1,-1.8,6.3,0.8,-0.4,13.4,60.8*,50.5*
O=S(=O)(c1ccccc1Br)N(Cc1ccccc1)CC(O)COCc1ccccc1 (stereo not drawn),3.6,2.4,2.7,5.6,-1.8,3.1,nt
CCOC(=O)c1c(C)[nH]c(C(=O)OCC(=O)Nc2ccccc2)c1C,9.3,-0.5,-9.7,4.4,2.8,34.5*,33.5*
COc1ccc(CCNC(=O)COC(=O)/C=C/c2cc(OC)ccc2OC)cc1,-1.9,1.8,2.8,9.3,2.8,31.6*,16.1
O=C(Nc1nnc([C@@H]2C[C@H](O)[C@@H](CO)O2)s1)c1cccc(OC(F)(F)F)c1,1.0,nt,3.0,nt,nt,nt,nt
O=S(=O)(c1ccc2c(c1)CCCN2)N1CCCC2CCCCC21 (stereo not drawn),19.8,24.0,-4.2,24.0,5.5,30.7*,2.4
O=C(Nc1c(-c2ccccc2)[nH][nH]c1=O)c1ccc2c(c1)OCO2,-0.1,nt,-5.1,nt,nt,nt,nt
O=[N+]([O-])c1ccc(CN2CCCCCC2)s1,4.0,4.7,-2.0,5.3,4.6,32.0*,11.2
Cc1ccc(C(=O)OCC(=O)Nc2cc(F)ccc2F)cc1NC(=O)c1ccco1,6.5,-2.4,1.3,2.0,-1.1,77.7*,70.3*
COc1cc(/C=C/C(=O)OCC(=O)N2CCC(C)CC2)ccc1O,-5.0,1.0,1.5,3.2,4.9,56.4*,45.1*
O=C(Cc1ccccc1)NCCn1ccc2ccccc21,-0.5,-6.6,-6.3,3.2,-1.8,-4.4,nt
COc1ccc(C(=O)ON=C2CCN(C)CC2)cc1,14.4,0.6,8.8,4.6,3.4,75.2*,62.6*
CCOC(=O)C1=C(C)N=c2s/c(=C\c3ccc(O)c([N+](=O)[O-])c3)c(=O)n2C1c1ccccc1OC (stereo not drawn),-5.7,20.1,1.7,14.6,22.7,35.5*,25.1
Cc1cccc(C2=CC(=O)CC(C)(C)C2=O)c1,4.7,nt,2.0,nt,nt,nt,nt
O=C(COC(=O)c1cnccn1)Nc1ccc(Cl)cn1,5.4,4.8,-9.6,-2.5,5.4,-4.8,nt
CC(C)C1C(=O)N(Cc2cn(CC3CCCCC3)nn2)CCS(=O)(=O)N1Cc1ccc(-c2ccccc2)cc1 (stereo not drawn),-3.2,nt,-0.9,nt,nt,nt,nt
CC(Oc1ccccc1)C(=O)N1CCC2(CC1)Oc1ccc(F)cc1C(=O)C21CC(c2ccccc2)=NO1 (stereo not drawn),1.0,-2.1,-1.9,-6.5,-0.9,-4.8,nt
Cc1cc2c(nc1C)CCCN2S(=O)(=O)c1ccc(C(F)(F)F)cc1,10.2,nt,-7.2,nt,nt,nt,nt
CC(/C=C1\SC(=S)N(NC(=O)c2ccc(C)cc2)C1=O)=C\c1ccccc1,nt,-11.5,nt,0.5,-3.3,-25.7,nt
Cc1cc(C(=O)OCC(=O)Nc2cccc([N+](=O)[O-])c2)c(C)o1,4.1,1.5,-9.8,5.3,3.9,74.8*,78.1*
COC(=O)c1ccc2nc(C3CCCCC3)c(Cc3ccccc3OC)n2c1,4.7,nt,14.4,nt,nt,nt,nt
O=C(COC(=O)c1ccc(Cl)c(S(=O)(=O)N2CCCCCC2)c1)Nc1ccccc1,1.4,-21.4,3.1,-9.9,17.1,44.3*,31.3*

# Compound activity: PubChem, The Scripps Research Institute Molecular Screening Center
